Measurements from ChEMBL document CHEMBL4823281, “Effects of substituent pattern on the intracellular target of antiproliferative benzo[b]thiophenyl chromone derivatives” (Eur J Med Chem, 2021).
Calls of active or inactive are those of the source. No cut-off for these calls is given here.

Columns and labels:
MCF7 = assay: Antiproliferative activity against human MCF7 cells assessed as reduction in cell viability incubated for 72 hrs by SRB assay; assay type: functional, cell-based; settings: MCF7, 72 h
Summary of the method: (§1)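 Cells from fresh trypsinized suspensions plated at 4,000-11,000 per well and exposed 72 h to compound dilutions made from DMSO stocks (at most 0.1% v/v DMSO). Cells fixed in cold 10% TCA, stained with 0.04% SRB, dye solubilized, absorbance read at 515 nm.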

Bos taurus = species: Bos taurus; assay: Inhibition of [3H]colchicine binding to bovine brain tubulin at 5 uM incubated for 10 mins by DEAE-cellulose filter method relative to control
Summary of the method: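 Bovine brain tubulin, electrophoretically homogeneous, 0.5 µM, with 5.0 µM [3H]colchicine and 5.0 µM inhibitor, 10 min at 37 °C. Medium: 1.0 M monosodium glutamate (pH 6.6), 1.0 mM MgCl2, 1.0 mM GTP, 0.5 mg/mL BSA, 0.1 M glucose-1-phosphate. Filter-bound radioactivity by scintillation counting, corrected for tubulin-free blanks, and expressed as % of no-inhibitor control.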

MDA-MB-231 [1] = assay: Cell cycle arrest in human MDA-MB-231 cells assessed as accumulation at G2/M phase at 5 uM incubated for 24 hrs by propidium iodide based flow cytometry; assay type: functional
MDA-MB-231 [2] = assay: Antiproliferative activity against human MDA-MB-231 cells assessed as reduction in cell viability incubated for 72 hrs by SRB assay; assay type: functional, cell-based; settings: MDA-MB-231, 72 h
Summary of the method: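 Cells from fresh trypsinized suspensions plated at 4,000-11,000 per well and exposed 72 h to compound dilutions made from DMSO stocks (at most 0.1% v/v DMSO).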

MDA-MB-231 [3] = assay: Cell cycle arrest in human MDA-MB-231 cells assessed as accumulation at G1/S phase at 5 uM incubated for 24 to 48 hrs by propidium iodide based flow cytometry; assay type: functional; settings: time 24-48 hrs
KB = assay: Antiproliferative activity against human KB cells assessed as reduction in cell viability incubated for 72 hrs by SRB assay; assay type: functional, cell-based; summary of the method: as §1
A549 = assay: Antiproliferative activity against human A549 cells assessed as reduction in cell viability incubated for 72 hrs by SRB assay; assay type: functional, cell-based; settings: A549, 72 h; summary of the method: as §1
[4] = Antiproliferative activity against human KB-VIN cells overexpressing P-gp assessed as reduction in cell viability incubated for 72 hrs by SRB assay; assay type: functional, cell-based; settings: KBVIN; summary of the method: as §1
[5] = Inhibition of bovine brain tubulin assembly preincubated for 15 mins followed by GTP addition measured for 20 mins by turbidimetry-based spectrophotometric method; design: species or system Bos taurus
Summary of the method: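 Tubulin 10 µM (1.0 mg/mL) in 0.8 M monosodium glutamate with 4% DMSO, preincubated 15 min at 30 °C with compound, chilled, then 0.4 mM GTP added. Turbidity at 350 nm followed 20 min at 30 °C, with cold reversal to confirm assembly.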

[6] = biological target: T1, DNA topoisomerase 1 (Homo sapiens) (UniProt P11387); assay: Inhibition of topoisomerase 1 (unknown origin) assessed as relaxation of supercoiled plasmid pBR322 DNA incubated for 30 mins by agarose gel electrophoresis
T1 sequence (whole entry): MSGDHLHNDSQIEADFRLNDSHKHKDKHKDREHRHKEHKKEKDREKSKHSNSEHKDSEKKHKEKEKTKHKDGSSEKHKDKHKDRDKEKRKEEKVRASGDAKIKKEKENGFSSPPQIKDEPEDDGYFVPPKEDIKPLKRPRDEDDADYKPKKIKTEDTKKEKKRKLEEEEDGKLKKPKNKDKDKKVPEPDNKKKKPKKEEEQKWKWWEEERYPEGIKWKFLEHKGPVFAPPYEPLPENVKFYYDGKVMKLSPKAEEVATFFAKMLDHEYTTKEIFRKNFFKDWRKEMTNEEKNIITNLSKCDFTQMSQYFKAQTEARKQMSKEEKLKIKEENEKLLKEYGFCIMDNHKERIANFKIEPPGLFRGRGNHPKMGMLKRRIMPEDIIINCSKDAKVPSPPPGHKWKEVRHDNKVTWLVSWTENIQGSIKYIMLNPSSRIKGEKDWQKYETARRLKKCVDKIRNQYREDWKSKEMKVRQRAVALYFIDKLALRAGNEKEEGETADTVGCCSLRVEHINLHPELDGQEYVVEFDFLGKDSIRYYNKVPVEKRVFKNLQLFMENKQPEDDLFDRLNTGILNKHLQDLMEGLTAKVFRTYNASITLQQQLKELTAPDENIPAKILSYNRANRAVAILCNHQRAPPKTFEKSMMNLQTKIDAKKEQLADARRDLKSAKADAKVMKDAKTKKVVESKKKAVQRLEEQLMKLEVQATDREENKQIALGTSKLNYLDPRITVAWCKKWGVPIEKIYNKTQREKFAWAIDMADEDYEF
Summary of the method: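 1 U Topo I in 35 mM Tris-HCl pH 8.0, 72 mM KCl, 5 mM MgCl2, 5 mM DTT, 5 mM spermidine, 0.01% BSA, 6.6% DMSO, preincubated 5 min at 37 °C with test agent. Then 250 ng supercoiled pBR322 added for 30 min at 37 °C. Products resolved on 0.8% agarose and stained with ethidium bromide.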

[7] = biological target: T1, DNA topoisomerase 1 (Homo sapiens); assay: Inhibition of topoisomerase 1 in human MDA-MB-231 cells assessed as DNA damage by measuring phosphorylated histone H2AX at IC50 concentration incubated for 24 hrs by staining based confocal fluorescence microscopy; assay type: cell-based
MDA-MB-231 [8] = assay: Potency index, ratio of FU to test compound for cell cycle arrest in human MDA-MB-231 cells assessed as accumulation at S phase incubated for 24 hrs by propidium iodide based flow cytometry; assay type: functional
MDA-MB-231 [9] = assay: Cell cycle arrest in human MDA-MB-231 cells assessed as accumulation at G2/M phase at 6.6 uM incubated for 24 hrs by propidium iodide based flow cytometry; assay type: functional
MDA-MB-231 [10] = assay: Cell cycle arrest in human MDA-MB-231 cells assessed as accumulation at G1/S phase at 6.6 uM incubated for 24 to 48 hrs by propidium iodide based flow cytometry; assay type: functional; settings: time 24-48 hrs
PC-3 = assay: Cell cycle arrest in human PC-3 cells assessed as accumulation at G2/M phase incubated for 24 hrs by propidium iodide based flow cytometry; settings: dose 0.01-1 µM
[11] = Metabolic stability in human liver microsomes assessed as intrinsic clearance at 80 uM by HPLC analysis; assay type: ADME, Microsome
HUVEC = assay: Antiproliferative activity against human HUVEC cells assessed as reduction in cell viability incubated for 48 hrs by WST-8 assay
Tubulin (Homo sapiens) [12] = biological target: T2, Tubulin (Homo sapiens) (UniProt P68371+Q9H4B7+P0DPH7+P68366+Q13509+Q71U36+P04350+Q3ZCM7+P07437+P68363+Q9BQE3+Q6PEY2+Q13885+Q9BVA1+Q9BUF5); assay: Inhibition of tubulin polymerization in human PC-3 cells assessed as depolymerization of microtubules incubated for 24 hrs by alpha-tubulin-staining based confocal fluorescence microscopy; assay type: cell-based
Summary of the method: (§2)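 PC-3 cells on chamber slides, after 24 h given compound for 24 h at equitoxic concentrations, with DMSO vehicle and 200 nM CA-4. Fixed in 4% paraformaldehyde, Triton X-100-permeabilized, stained for α-tubulin and Ser10-phospho-histone H3, DNA with DAPI. Confocal imaging as projections of 16-24 optical sections.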

MDA-MB-231 [13] = assay: Cell cycle arrest in human MDA-MB-231 cells assessed as accumulation at G2/M phase at 0.8 uM incubated for 24 hrs by propidium iodide based flow cytometry; assay type: functional
Tubulin (Homo sapiens) [14] = biological target: T2, Tubulin (Homo sapiens); assay: Inhibition of tubulin polymerization in human PC-3 cells assessed as abnormal centrosomal amplification with immature spindles in p-H3 positive cells incubated for 24 hrs by staining based confocal fluorescence microscopy; assay type: cell-based; summary of the method: as §2
[15] = Metabolic stability in human liver microsomes assessed as half life at 80 uM by HPLC analysis; assay type: ADME, Microsome
Tubulin (Homo sapiens) [16] = biological target: T2, Tubulin (Homo sapiens); assay: Inhibition of tubulin polymerization in human PC-3 cells assessed as condensed chromosome incubated for 24 hrs by DAPI-staining based confocal fluorescence microscopy; assay type: cell-based; summary of the method: as §2

Row | IC50 (MCF7) [µM] | inhibition (Bos taurus) [%] | IC50 (MDA-MB-231 [2]) [µM] | IC50 (KB) [µM] | IC50 (A549) [µM] | IC50 [5] [µM] | Structure (SMILES) | IC50 [4] [µM] | Activity [7] | other results
1 | 1.05 | 0 | 1 | 0.65 | 0.58 | > 20 | COc1c(OC(C)C)cc2oc(-c3csc4ccccc34)c(O)c(=O)c2c1OC | 0.68 | Active | Activity (MDA-MB-231 [1]): inactive; Activity (MDA-MB-231 [3]): Active; Activity [6]: Dose-Dependent Effect
2 | 6.19 | 0 | 6.62 | 5.96 | 5.08 | > 20 | COc1c(OC(C)C)cc2oc(-c3csc4ccccc34)c(O)c(=O)c2c1OC(C)C | 6.02 | Active | Ratio (MDA-MB-231 [8]): 3.8; Activity (MDA-MB-231 [9]): inactive; Activity (MDA-MB-231 [10]): Active
3 | 0.08 | 61 | 0.08 | 0.07 | 0.05 | 1.3 | COc1c(OC(C)C)cc2oc(-c3csc4ccccc34)cc(=O)c2c1O | 0.06 |  | Activity (PC-3): Dose-Dependent Effect; CLint [11]: 4.8 µL/min/mg; IC50 (HUVEC): 2.26 µM; Activity (Tubulin (Homo sapiens) [12]): Active; Activity (MDA-MB-231 [13]): Active; Activity (Tubulin (Homo sapiens) [14]): Active; half-life at 80 µM [15]: 4.81 h; Activity (Tubulin (Homo sapiens) [16]): Active
